The entries come from a sample that favours hits as a whole.
S1P4 antag – S1P4 receptor antagonists, primary screen, cell-based; Sphingosine 1-phosphate receptor 4 (Homo sapiens), O95977; S1P4-expressing cells, antagonist mode, reporter read-out; inhibition, % at 4.98 µM; 220,000 tested, 0.26% active; AID 1510, 2009; in the data active means inhibition above about 29%;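 further: 0% = wells stimulated with agonist and 100% = vehicle wells without agonist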
Mdm2 ligase inh – MDM2-luciferase reporter signal enhancers, primary screen, MDM2 E3 ligase inhibitor project, cell-based, luminescence, 1536-well. 210,000 tested, 0.11% active. cell-based MDM2 ubiquitination luciferase reporter, 2 h; 0 = plate control, 100 = twice control, blank-subtracted. signal enhancement, % at 5 µM. AID 1230, 2008;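 active means signal enhancement of 30% or more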;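 further: luminescence tracks abundance of the self-degrading MDM2-luciferase fusion protein; higher signal means inhibition of MDM2 E3 ligase activity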
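System: stable MDM2–luciferase fusion reporter cells / Input: 2000 cells seeded into each well / Schedule: 4 h settle plus 2 h compound, 37 °C / Compound: single-point 5 µM / Buffer or medium: cells held in DMEM / Benchmarks: control and blank well means / Evaluation: percent signal gain over controls, blank-subtracted / Measured by: luciferase luminescence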
S1P4 agonist – S1P4 receptor agonists, primary screen, cell-based | Sphingosine 1-phosphate receptor 4 (Homo sapiens), O95977 | S1P4-expressing cell line, agonist reporter assay | activation, % at 4.98 µM | 220,000 tested, 0.35% active | AID 1509, 2009; in the data active means activation above about 11%;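 further: 0% = DMSO vehicle and 100% = reference agonist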
S1P3 antagonist – S1P3 receptor antagonists, primary screen, cell-based; CHO S1P3 NFAT-BLA reporter, FRET fluorescence, antagonist mode; inhibition, % at 4.98 µM; 170,000 tested, 0.27% active;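 active means inhibition above the plate cutoff, the mean inhibition of test wells on that plate plus 3 SD, cut at about 28% in these data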;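 further: cells challenged with S1P at its EC80 of 0.8 µM; blue over green emission ratio from cleaved BLA substrate after 4 h stimulation; 0% = S1P-stimulated wells and 100% = unstimulated DMSO-only wells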
L major viab – Leishmania major promastigote growth inhibition, primary screen | Leishmania major promastigotes, resazurin fluorescence viability | inhibition, % at 10 µM | 200,000 tested, 9% active | AID 1063, 2008; in the data active means inhibition above about 50%;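 further: promastigotes grown with compound for 44 hours at 28 °C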
S1P4 antag cf – S1P4 receptor antagonists, human, confirmation, cell-based. shares compounds with S1P4 antag. S1P4-expressing cell line, antagonist mode, reporter read-out. inhibition, % at 4.98 µM. 520 tested, 71% active; in the data active means inhibition above about 30%
S1P1 antagonist – S1P1 receptor antagonists, human, counter-screen for S1P4 antagonist project, cell-based | 520 tested, 37% active | shares compounds with S1P4 antag | cell-based S1P1 antagonist counterscreen, inhibition | AID 1564, 2009 | inhibition, % at 4.98 µM; in the data active means inhibition above about 40%;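 further: receptor stimulated with S1P near its EC80; 0% = agonist stimulated wells and 100% = vehicle only wells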
Target sequence (P21453 whole entry, looked up): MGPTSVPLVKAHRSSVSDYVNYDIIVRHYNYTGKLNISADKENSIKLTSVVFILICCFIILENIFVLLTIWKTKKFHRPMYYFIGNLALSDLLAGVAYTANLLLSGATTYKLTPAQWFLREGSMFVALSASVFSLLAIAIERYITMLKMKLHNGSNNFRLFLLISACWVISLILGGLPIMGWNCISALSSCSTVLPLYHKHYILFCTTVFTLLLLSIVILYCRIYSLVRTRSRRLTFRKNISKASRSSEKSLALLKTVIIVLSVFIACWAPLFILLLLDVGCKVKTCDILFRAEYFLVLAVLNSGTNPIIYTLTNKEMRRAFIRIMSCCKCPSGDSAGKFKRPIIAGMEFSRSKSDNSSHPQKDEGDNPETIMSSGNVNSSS
* = called active by the depositor; . = not tested or not shown.

SMILES | S1P4 antag | Mdm2 ligase inh | S1P4 agonist | S1P3 antagonist | L major viab | S1P4 antag cf | S1P1 antagonist
O=C1C(Cl)=C(Nc2ccc3cn[nH]c3c2)C(=O)c2ccccc21 | 61.8* | . | 1.2 | 8.8 | . | 94.7* | 91.1*
O=C1CCC(C(=O)Nc2cccc(S(=O)(=O)N3CCOCC3)c2)N1 (configuration not stated) | -12.4 | -13.1 | -2.4 | -2.6 | -6.8 | . | .
CN(c1ccccc1)S(=O)(=O)c1cccc(C(=O)OCC(=O)NCCCN2CCCC2=O)c1 | -7.1 | -4.0 | 0.2 | -2.3 | -2.5 | . | .
CCn1c(SCC(=O)N/N=C/c2ccccc2OCC(=O)O)nnc1-c1ccc(C)cc1 | 11.8 | -12.5 | 0.7 | 5.2 | . | . | .
COc1cc2[nH]c(=S)n(NC(=O)CC(C)C)c(=O)c2cc1OC | -3.2 | -10.9 | 0.9 | -10.6 | -0.6 | . | .
CNC1=C([N+](=O)[O-])CC([N+](=O)[O-])=C(N2CCNCC2)N1C | 35.1* | -4.0 | -0.3 | -22.8 | -8.9 | -1.5 | 1.6
O=C1/C(=C/c2ccccc2)CCC1C1CCCC1 (configuration not stated) | -9.8 | -11.6 | -0.8 | -7.7 | -10.1 | . | .
Cc1csc(N(C(=O)c2ccc(S(=O)(=O)N(C)C)cc2)c2ccccc2)n1 | -0.1 | -6.1 | -1.2 | . | -3.1 | . | .
O=C(Nc1nnc(-c2ccco2)o1)c1ccc(N2C(=O)CCC2=O)cc1 | -7.4 | -2.7 | -0.1 | -14.3 | -4.8 | . | .
COc1ccc(S(=O)(=O)N(CCc2ccccc2)CC(=O)O)cc1 | -6.0 | -7.3 | 0.1 | . | -0.4 | . | .
COc1ccccc1Nc1ncc(C(=O)N2CCC(C(N)=O)CC2)c2ccccc12 | -20.3 | -4.0 | 0.7 | . | -5.1 | . | .
Cc1ccnc2nc(C(=O)OCC(=O)c3c[nH]c4ccccc34)nn12 | -6.4 | -5.1 | -0.1 | 1.1 | . | . | .
CC(=O)N(C1=C(Cl)C(=O)c2ccccc2C1=O)C1CCCCC1 | 51.6* | -85.3 | 0.8 | -7.4 | . | 115.2* | 61.0*
CC(=O)N1CCc2c(sc(NC(=O)c3ccc([N+](=O)[O-])o3)c2C#N)C1 | 33.4* | -30.5 | 0.2 | 1.7 | 98.0* | 82.0* | 33.7
Cc1ccc(CNC(=O)CSc2c3c(nc4ccc(Cl)cc24)CCCC3)o1 | 35.0* | -10.2 | -1.3 | . | 15.1 | 29.1* | 6.8
O=C1/C(=C/c2ccncc2)SC(=S)N1C1CCCCC1 | 1.6 | -11.5 | 0.6 | -13.9 | 10.7 | . | .
COC(=O)c1ccc2c(c1)C(C)(C)C(/C=C/c1ccccc1O)=[N+]2C | 37.0* | -47.4 | -1.1 | . | 100.6* | 115.9* | 82.3*
CN1C(=O)C(CCC(=O)O)NC1=S (configuration not stated) | -6.1 | -9.9 | -0.7 | 6.0 | . | . | .
Cc1ccccc1OCCN1C(=O)NC2(CCc3ccccc32)C1=O (configuration not stated) | 35.9* | 6.1 | -0.5 | -3.8 | 15.1 | 0.8 | -11.4
CCC(C)[C@@H](NC(=O)OC(C)(C)C)c1nnc(S(=O)(=O)Cc2cccc(C)c2)o1 (some centres not stated) | 76.4* | 0.1 | -4.4 | -9.1 | 7.6 | 108.9* | 31.2
CC(Nc1cccc2ccccc12)C(=O)N/N=C/c1ccc([N+](=O)[O-])cc1 (configuration not stated) | -15.1 | . | 0.1 | -7.0 | -0.2 | . | .
CC(OC(=O)c1ccc2c(=O)n3c(nc2c1)CCC3)C(N)=O (configuration not stated) | -5.2 | -7.6 | -4.0 | 2.5 | -4.9 | . | .
CCn1cc(/C=N\NC(=O)Cc2ccc(Cl)cc2)cn1 | -7.0 | -1.3 | -0.4 | -1.1 | -6.3 | . | .
C=CCNC(=O)CSc1ccc(Cl)cc1 | -9.8 | 1.7 | 0.9 | -6.0 | -4.1 | . | .
O=S(=O)(c1ccc(Cl)cc1)c1snnc1-c1ccccc1 | 35.8* | -14.7 | -2.1 | . | 100.5* | 72.3* | 8.3
SMILES | S1P4 antag | Mdm2 ligase inh | S1P4 agonist | S1P3 antagonist | L major viab | S1P4 antag cf | S1P1 antagonist
CC1(C)C(=O)Nc2ccccc2N1C(=O)Cn1ncc(Cl)c(Cl)c1=O | 94.8* | -4.3 | 0.2 | -3.0 | . | 86.7* | 33.3
COc1ccc(N=C2S/C(=C\c3ccc(N4CCOCC4)o3)C(=O)N2CCc2c[nH]c3ccccc23)cc1 | 55.0* | -5.6 | 0.3 | . | 100.5* | 67.8* | 30.4
Cc1c(C)n(C)c2ccc(C(=O)Nc3cccc4ccccc34)cc12 | 44.3* | -6.9 | -3.4 | . | 3.5 | 46.3* | 12.0
Nc1ncnc2c1ncn2C1OC(CO)C(O)C1O (configuration not stated) | 38.8* | 6.4 | -1.9 | -18.5 | -4.0 | 67.1* | 40.9*
Cc1ccccc1CS(=O)(=O)c1nnc([C@H](Cc2ccccc2)NC(=O)OC(C)(C)C)o1 | 71.1* | -18.2 | -1.7 | . | -4.7 | 108.3* | 34.1
CC1=NNC(=O)/C1=C\c1cn(-c2ccccc2)nc1-c1ccc(F)cc1 | 29.7* | -15.5 | -0.8 | -2.2 | 100.4* | 109.6* | 17.7
CCOc1cc(/C=C\[N+](=O)[O-])ccc1OCC(=O)Nc1ccccc1C | 58.2* | 11.2 | 1.3 | . | 71.2* | 117.9* | 83.5*
c1ccc(CN2CCN(c3nc(N4CCOCC4)c4ccccc4n3)CC2)cc1 | 36.2* | . | 0.1 | . | 43.7 | 8.3 | 34.1
COc1ccc2nc(N=NC3=C(O)CC(C)(C)CC3=O)sc2c1 | -8.5 | -26.5 | 2.7 | -12.2 | -5.6 | . | .
CCOC(=O)COc1ccc(C(=O)Nc2cccc(Cl)c2C)cc1 | 32.5* | -5.1 | 1.3 | -0.9 | -3.8 | 0.7 | -2.8
Brc1ccccc1/C=N/Nc1ccc2ccccc2n1 | 3.0 | -1.9 | -2.6 | 9.1 | 40.9 | . | .
NC(=O)C1CCCN(C(=S)Nc2cccc3ccccc23)C1 (configuration not stated) | -4.3 | -4.6 | 0.6 | -9.5 | -3.4 | . | .
O=C1Nc2ccccc2/C1=C/C(=O)c1cccs1 | 37.9* | -7.2 | 0.1 | . | 100.3* | 64.0* | 46.8*
C/C=C\C=C/C(=O)Nc1cccc(C2=NOC3(C2)C[C@H](C(N)=O)N(C(=O)Cc2ccc([N+](=O)[O-])cc2)C3)c1 (some centres not stated) | . | 0.6 | . | . | . | . | .
Cc1cc(C)nc(/N=C(\N)Nc2ccc(S(=O)(=O)Nc3nccc(C)n3)cc2)n1 | -4.2 | -3.5 | 1.2 | -14.5 | -11.8 | . | .
Cc1nc2c(sc3nc(N4CCOCC4)c4c(c32)CC(C)(C)OC4)c(-c2ccc(Cl)cc2)c1C(=O)O | -7.3 | -7.9 | 0.6 | -5.5 | . | . | .
CCOC(=O)c1c(C)c(C(=O)N2CCN(c3ccc(F)cc3)CC2)c(C)n1C | 0.4 | -6.2 | 0.0 | -17.6 | 8.9 | . | .
CCOCCC(=O)Nc1cc(Cl)ccc1OC | -25.6 | -19.4 | 0.7 | . | -3.1 | . | .

Screens deposited in PubChem by several laboratories.
